What all share (conditions): read-out: pA2 (converted)
Test [1] is filed under the species Rattus norvegicus. Nature of the test: In vitro anti-oxytocic potency was evaluated in the presence of 0.5 mM of Mg2+. Format: functional. In a few lines: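 Isolated rat uterus in medium containing 0.5 mM Mg2+. USP posterior pituitary reference standard used as agonist. In vitro pA2 values were derived as in Bankowski et al.; means ± SE.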
Test [2] deals with Rattus norvegicus. Nature of the test: In vivo anti-vasopressor activity measured as the negative logarithm of the effective dose / the estimated volume of distribution (67 mL/kg). Format: ADME, organism-based. In a few lines: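 Rats treated with phenoxybenzamine under urethane anesthesia. Pressor responses to the USP posterior pituitary standard were given intravenously. Effective dose (nmol/kg) was interpolated on a log scale; means ± SE of at least four estimates. pA2 = −log(effective dose / 67 mL/kg).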

The species named for test [3] is Rattus norvegicus. Nature of the test: In vitro anti-oxytocic potency was evaluated in the absence of Mg2+. Format: functional. In a few lines: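 Isolated rat uterus in medium containing no Mg2+. USP posterior pituitary reference standard used as agonist. In vitro pA2 values were derived as in Bankowski et al.; means ± SE.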

SMILES strings stand for the structures.

In the case of `CCOc1ccc(C[C@@H]2NC(=O)CC(C)(C)SSC[C@@H](C(=O)N3CCC[C@H]3C(=O)N[C@@H](CCCN=C(N)N)C(=O)NCC(N)=O)NC(=O)[C@H](CC(N)=O)NC(=O)[C@H](C(C)C)NC(=O)[C@H](Cc3ccccc3)NC2=O)cc1`, the results for the Kb in the test listed under Rattus norvegicus [1], in the test on Rattus norvegicus [2] and in the test listed under Rattus norvegicus [3] were 21.9 nM, 8.51 nM and 2.29 nM, respectively.
On the same counts, the results for `COc1ccc(C[C@@H]2NC(=O)CC(C)(C)SSC[C@@H](C(=O)N3CCC[C@H]3C(=O)N[C@@H](CCCN=C(N)N)C(=O)NCC(N)=O)NC(=O)[C@H](CC(N)=O)NC(=O)[C@H](C(C)C)NC(=O)[C@H](Cc3ccccc3)NC2=O)cc1` are 12.6 nM, 4.37 nM and 3.72 nM.
For `CCOc1ccc(C[C@@H]2NC(=O)CC(C)(C)SSC[C@@H](C(=O)N3CCC[C@H]3C(=O)N[C@H](CCCN=C(N)N)C(=O)NCC(N)=O)NC(=O)[C@H](CC(N)=O)NC(=O)[C@H](C(C)C)NC(=O)[C@H](Cc3ccccc3)NC2=O)cc1`, the Kb was 26.9 nM in the test filed under Rattus norvegicus [1], 3.47 nM with Rattus norvegicus [2] and 15.1 nM in the test listed under Rattus norvegicus [3].
Regarding `CCOc1ccc(C[C@@H]2NC(=O)CC(CC)(CC)SSC[C@@H](C(=O)N3CCC[C@H]3C(=O)N[C@H](CCCN=C(N)N)C(=O)NCC(N)=O)NC(=O)[C@H](CC(N)=O)NC(=O)[C@H](C(C)C)NC(=O)[C@H](Cc3ccccc3)NC2=O)cc1`, the values for the Kb in the test filed under Rattus norvegicus [1], with Rattus norvegicus [2] and in the test listed under Rattus norvegicus [3] were 12.9 nM, 6.46 nM and 10.5 nM, respectively.
On the same counts, the results for `CCC1(CC)CC(=O)N[C@@H](Cc2ccc(OC)cc2)C(=O)N[C@@H](Cc2ccccc2)C(=O)N[C@@H](C(C)C)C(=O)N[C@@H](CC(N)=O)C(=O)N[C@H](C(=O)N2CCC[C@H]2C(=O)N[C@H](CCCN=C(N)N)C(=O)NCC(N)=O)CSS1` are 11.7 nM, 4.47 nM and 18.6 nM.
In the same order, the values of `CCOc1ccc(C[C@@H]2NC(=O)CC(CC)(CC)SSC[C@@H](C(=O)N3CCC[C@H]3C(=O)N[C@@H](CCCN=C(N)N)C(=O)NCC(N)=O)NC(=O)[C@H](CC(N)=O)NC(=O)[C@H](CCC(N)=O)NC(=O)[C@H](Cc3ccccc3)NC2=O)cc1` are 10 nM, 3.47 nM and 3.72 nM.
In the same order, the values of `CCOc1ccc(C[C@@H]2NC(=O)CC(C)(C)SSC[C@@H](C(=O)N3CCC[C@H]3C(=O)N[C@@H](CCCN=C(N)N)C(=O)NCC(N)=O)NC(=O)[C@H](CC(N)=O)NC(=O)[C@H](CCC(N)=O)NC(=O)[C@H](Cc3ccccc3)NC2=O)cc1` are 44.7 nM, 3.98 nM and 7.59 nM.
`COc1ccc(C[C@@H]2NC(=O)CC(C)(C)SSC[C@@H](C(=O)N3CCC[C@H]3C(=O)N[C@H](CCCN=C(N)N)C(=O)NCC(N)=O)NC(=O)[C@H](CC(N)=O)NC(=O)[C@H](C(C)C)NC(=O)[C@H](Cc3ccccc3)NC2=O)cc1`: the Kb is 21.4 nM in the test listed under Rattus norvegicus [1], 14.5 nM with Rattus norvegicus [2] and 31.6 nM in the test filed under Rattus norvegicus [3].
On the same counts, the results for `CCC1(CC)CC(=O)N[C@@H](Cc2ccc(OC)cc2)C(=O)N[C@@H](Cc2ccccc2)C(=O)N[C@@H](C(C)C)C(=O)N[C@@H](CC(N)=O)C(=O)N[C@H](C(=O)N2CCC[C@H]2C(=O)N[C@@H](CCCN=C(N)N)C(=O)NCC(N)=O)CSS1` are 11.7 nM, 5.13 nM and 2.57 nM.
`CCOc1ccc(C[C@@H]2NC(=O)CC(CC)(CC)SSC[C@@H](C(=O)N3CCC[C@H]3C(=O)N[C@H](CCCN=C(N)N)C(=O)NCC(N)=O)NC(=O)[C@H](CC(N)=O)NC(=O)[C@H](CCC(N)=O)NC(=O)[C@H](Cc3ccccc3)NC2=O)cc1`: the Kb in the test listed under Rattus norvegicus [1] is 28.8 nM; with Rattus norvegicus [2], 4.68 nM; in the test listed under Rattus norvegicus [3], 70.8 nM.
On the same counts, the results for `CCC1(CC)CC(=O)N[C@@H](Cc2ccc(OC)cc2)C(=O)N[C@@H](Cc2ccccc2)C(=O)N[C@@H](CCC(N)=O)C(=O)N[C@@H](CC(N)=O)C(=O)N[C@H](C(=O)N2CCC[C@H]2C(=O)N[C@@H](CCCN=C(N)N)C(=O)NCC(N)=O)CSS1` are 6.46 nM, 2.95 nM and 11 nM.

The record behind these values is ChEMBL document CHEMBL1122821, “Synthesis and some pharmacological properties of 18 potent O-alkyltyrosine-substituted antagonists of the vasopressor responses to arginine-vasopressin” (J Med Chem, 1985).
